This note sets out measurements from PubChem BioAssay.

Assay [1] can be described thus: OD615 S. cerevisiae growth inhibition, permissive medium, pilot counter-assay, permissive growth control for S. cerevisiae lifespan shortening project (AID 705;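 active = growth inhibition above 25% in both replicates, a cutoff set 3 SD above the mean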). Conditions: OD615, 24 h, at 10 µM, active compounds read high. An outline of the steps:
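Test system: Saccharomyces cerevisiae strain carrying genetically modified DeaD replicative-lifespan system; buffer or medium: SC raffinose/galactose permissive medium; dosing: one dose 10 µM, DMSO 0.25% final; times: 24 h exposure, 30 °C; measured by: OD at 615 nm; read-out basis: growth inhibition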

A short description of assay [2]: Restrictive medium S. cerevisiae growth inhibition, OD615, pilot screen of yeast lifespan reduction project, restrictive growth control (AID 706;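 active = growth inhibition above a set limit, 3 SD over mean compound inhibition, in both replicates, cut at about 43% in these data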;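 note: modified DeaD lifespan yeast strain shifted to restrictive glucose medium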). As to conditions: OD615, 48 h, at 10 µM, active compounds read high. The method in brief: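 material = engineered S. cerevisiae DeaD strain | buffer or medium = glucose-based CSMM-D restrictive medium | dosing = one concentration, 10 µM final, 0.25% DMSO | schedule = 4 h pre-growth plus 48 h compound exposure, 30 °C | detection = OD615 absorbance reading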

Assay [3] can be described thus: viability gain of MRP-1-high H69AR cells under doxorubicin, pilot screen, MRP-1 activator project, CellTiter-Glo, duplicate (AID 807).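 Note: compound pretreatment 18-22 h then 72 h combined with doxorubicin; 0% = doxorubicin alone and 100% = vehicle without doxorubicin.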 As to conditions: H69AR viability with doxorubicin, CellTiter-Glo luminescence; at 10 µM; active compounds read high. Background: In ATP-based viability assays light output follows the ATP content of the culture.
The nature of assay [4]: growth suppression of beta-catenin knockout HCT116, pilot screen, human colon tumor cells (AID 823;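 active = cell viability at or below a set limit in both duplicate runs, the limit being the all-compound median minus 4 SD, cut at about 23% in these data, passing the limit was not always enough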;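 note: 0% = wells killed by 20 µM Hyamine and 100% = untreated DMSO cell wells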). As to conditions: CellTiter-Glo, 60 h, at 10 µM, active compounds read low.
Assay [5] can be described thus: growth suppression of PTEN-deleted HCT116, pilot screen, cell-based, HCT116 clonal line, CellTiter-Glo (AID 824;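 active = viability at or below 27.92% in each of two runs, the all-compound median minus 4 SD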;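 note: 0% = 20 µM Hyamine control and 100% = vehicle cell control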). As to conditions: 60 h, at 10 µM, active compounds read low.
Assay [6] is described as follows: inhibitors of the yeast RAM network, pilot screen, dse1pr::URA3 reporter, 5-FOA selection (AID 869;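 active = inhibition over a set limit, the all-compound mean plus 3 SD, in both replicate runs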;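 note: 0% = DMSO wells with no growth and 100% = 10 µM 1-NA-PP1 with full growth; RAM network block rescues cells from 5-FOA so hits raise OD615 growth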). As to conditions: S. cerevisiae dse1pr::URA3 5-FOA growth, OD615, 2 d; at 10 µM; active compounds read high; strain carries analog-sensitive mutant Cbk1 kinase.
Assay [7] is described as follows: RAM signaling pathway blockade in yeast – S. cerevisiae, Pdr1DBD-CYC8 efflux-inhibited sensitized strain, primary screen (AID 1298;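 active = RAM network inhibition above 8.4% in each of two replicates, 3 SD over the compound average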;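 note: 0% = DMSO untreated cells without growth and 100% = 10 µM 1-NA-PP1 full growth; higher means more yeast growth rescued from 5-FOA killing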). Conditions: S. cerevisiae cbk1-as DSE1-URA3 strain, 5-FOA growth OD615, 2 d; at 50 µM; active compounds read high.

Values without a mark were called inactive. Records with an inconclusive call do not appear. The source made the active and inactive calls.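 Rule for the calls, unless noted: active = viability increase at or above a cutoff of the median across tested compounds plus 3 SD (cut at about 8.5% in these data, passing the limit was not always enough); inconclusive = some gains above the cutoff, reason not given; inactive = the rest.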

For the molecule `CCOc1ccc(NC(=O)c2cnc3scc(C)n3c2=O)cc1`, the figures for the growth inhibition in assay [1] and in assay [2] were -17.7% and 3.42%, respectively. For the same molecule, in assay [3], the viability increase was -1.16%. Besides, the figures for the viability in assay [4] and in assay [5] were 101% and 98.9%, respectively. For the same molecule, the inhibition (commonly the change of the read-out against control, counted positive when it falls) in assay [6] is 2.76%. The RAM network inhibition in assay [7] is 8.45%.

In the case of `O=C(CSc1nc2c(c(=O)n1-c1ccc(Cl)cc1)SCC2)Nc1nccs1`, the growth inhibition in assay [1] is -2.95%; in assay [2], -4.84%. Moreover, in assay [3], the viability increase is -2.93%. For the same molecule, the viability (in general, a read-out of living cells in per cent, often relative to untreated cells) was 82.5% in assay [4] and 78.4% in assay [5]. The inhibition in assay [6] was 3.08%. Besides, the RAM network inhibition in assay [7] was 5.03%.

As for `COc1ccc(CCNC(=O)CCS(=O)(=O)c2cccc3nsnc23)cc1OC`, the growth inhibition in assay [1] was -10.1%; in assay [2], -13.1%. The viability increase in assay [3] was -2.17%. The viability in assay [4] is 96.4%; in assay [5] it was 97.5%. Moreover, the inhibition in assay [6] was 0.45%. Also, the RAM network inhibition in assay [7] was 3.1%.

On to `Cc1cccc(-n2ncc3c(NC(C)C)ncnc32)c1`, for which the results for the growth inhibition in assay [1] and in assay [2] were 5.47% and 3.18%, respectively. Further, the viability increase in assay [3] is -0.3%. The viability in assay [4] is 101%; in assay [5], 84.3%. In assay [6], the inhibition is 0.87%. The RAM network inhibition in assay [7] is -0.57%.

In the case of `COc1ccc(Cc2nnc(SCC(=O)NC(C)c3ccccc3)o2)cc1` (centres undefined), the growth inhibition in assay [1] was 2.93%; in assay [2] it was -8.12%. In addition, the viability increase in assay [3] was -1.25%. Also, the viability in assay [4] is 91.2%; in assay [5] it was 86.8%. For the same molecule, in assay [6], the inhibition is 0.57%. The RAM network inhibition in assay [7] is 4.19%.

`Cc1cc(=O)[nH]c(SCC(=O)NCCOc2ccccc2)n1`: the growth inhibition in assay [1] was -2.17%; in assay [2] it was -1.72%. For the same molecule, the viability increase in assay [3] is -0.09%. The results for the viability in assay [4] and in assay [5] were 102% and 98.8%, respectively. The inhibition in assay [6] was 1.02%. Also, the RAM network inhibition in assay [7] was 1.13%.

As to `CCOc1ccc(-c2nc(-c3ccccc3)no2)cc1OCC`, the growth inhibition in assay [1] is -16.6%; in assay [2], -29.6%. Further, the viability increase in assay [3] was 2.12%. Also, the viability in assay [4] is 106%; in assay [5] it was 91%. In assay [6], the inhibition was 3.66%. In addition, in assay [7], the RAM network inhibition was 5.86%.

As to `O=C(CS(=O)(=O)c1cn(Cc2cccc(F)c2)c2ccccc12)N1CCOCC1`, the growth inhibition in assay [1] was -9.09%; in assay [2], -22%. Further, the viability increase in assay [3] is -3.47%. In addition, the viability in assay [4] was 91.1%; in assay [5], 88.8%. In addition, the inhibition in assay [6] was 2.82%. Also, in assay [7], the RAM network inhibition is 6%.

Turning to `COc1cc(Cl)c(S(=O)(=O)n2cnc(C)c2)cc1Cl`, the growth inhibition was 2.76% in assay [1] and 0.12% in assay [2]. For the same molecule, the viability increase in assay [3] is 0.28%. The results for the viability in assay [4] and in assay [5] were 101% and 104%, respectively. The inhibition in assay [6] is 1.33%. Besides, the RAM network inhibition in assay [7] was 2.3%.

With `CCSCCOC(=O)C1=C(C)NC(=O)NC1c1cccc(OC)c1OC` (centres undefined), the results for the growth inhibition in assay [1] and in assay [2] were -15% and -9.84%, respectively. In addition, in assay [3], the viability increase is -1.39%. Moreover, the viability in assay [4] was 96.8%; in assay [5], 96.9%. Moreover, the inhibition in assay [6] was 0.96%. Also, the RAM network inhibition in assay [7] is 0.63%.

As for `Cc1cc(/C=N/n2cnnc2)c(C)n1-c1ccc(C(=O)O)cc1`, the growth inhibition is 5.52% in assay [1] and -2.69% in assay [2]. Also, the viability increase in assay [3] is 1.76%. The viability was 102% in assay [4] and 99% in assay [5]. For the same molecule, the inhibition in assay [6] is 0.98%. In addition, the RAM network inhibition in assay [7] is 2.56%.

Take `CN(C)C(C(=O)NC1CCCCC1)c1ccc(Cl)cc1` (centres undefined): the growth inhibition in assay [1] is -5.65%; in assay [2], -17.6%. For the same molecule, the viability increase in assay [3] was -3.08%. Further, the results for the viability in assay [4] and in assay [5] were 80.2% and 84.2%, respectively. Moreover, the inhibition in assay [6] is 0.575%. The RAM network inhibition in assay [7] was -0.68%.

In the case of `Cc1ccc(OCc2nc(-c3ccccn3)no2)c(Br)c1`, the growth inhibition was 1.26% in assay [1] and 4.31% in assay [2]. In assay [3], the viability increase was 1.13%. Moreover, the viability was 86.7% in assay [4] and 84.9% in assay [5]. Besides, the inhibition in assay [6] is -0.35%. Also, the RAM network inhibition in assay [7] was 1.62%.

Consider `CC(=O)c1ccc(NC(=O)CSc2nnc(Cc3cccn3C)n2-c2ccc(F)cc2)cc1`, for which the growth inhibition in assay [1] is 0.105%; in assay [2], 12.5%. In addition, in assay [3], the viability increase is -2.21%. Moreover, the viability in assay [4] is 98%; in assay [5], 94.3%. In addition, in assay [6], the inhibition was 0.005%. Also, the RAM network inhibition in assay [7] is 5.1%.

Take `CCOC(=O)CC1C(=O)NCCN1Cc1cccc(OC)c1` (centres undefined): the growth inhibition is -12.5% in assay [1] and -6.96% in assay [2]. Besides, the viability increase in assay [3] is 0.71%. Moreover, the values for the viability in assay [4] and in assay [5] were 100% and 108%, respectively. In assay [6], the inhibition was 0.17%. Moreover, the RAM network inhibition in assay [7] was 1.79%.

In the case of `NC(=O)CSc1ncnc2c1oc1ccccc12`, the growth inhibition was -17.7% in assay [1] and -9.65% in assay [2]. In addition, the viability increase in assay [3] was -2.08%. For the same molecule, the values for the viability in assay [4] and in assay [5] were 99.5% and 91.6%, respectively. Further, the inhibition in assay [6] was 0.41%. Besides, the RAM network inhibition in assay [7] is 0.74%.

On to `Cc1ccc(O)c(N=CC2=C(O)c3ccccc3C2=O)c1`, for which the growth inhibition was -0.76% in assay [1] and 5.53% in assay [2]. In addition, in assay [3], the viability increase was -3.88%. The viability in assay [4] is 61.6%; in assay [5], 64.2%. Also, in assay [6], the inhibition was 1.85%. Moreover, the RAM network inhibition in assay [7] was 1.92%.

As for `Cc1ccc(N2C(=O)c3ccc(C(=O)N4CCN(c5ccccc5F)CC4)cc3C2=O)cc1`, the growth inhibition was -4.5% in assay [1] and -2.21% in assay [2]. The viability increase in assay [3] was -1.97%. Also, the viability is 90.5% in assay [4] and 90% in assay [5]. The inhibition in assay [6] is 1.33%. Also, the RAM network inhibition in assay [7] is 4.71%.

As to `COCCNC(=O)c1cc2c(=O)n3cccc(C)c3nc2n1C`, the growth inhibition in assay [1] is -9.01%; in assay [2], -20.7%. Also, in assay [3], the viability increase was -5.8%. In addition, the viability in assay [4] is 34.3%; in assay [5] it was 33.9%. The inhibition in assay [6] is 1.85%. For the same molecule, the RAM network inhibition in assay [7] is 3.01%.

Consider `COc1ccc(C2CC(c3cccc(Cl)c3)n3nc(N)nc3N2)cc1` (centres undefined), for which the growth inhibition in assay [1] is -3.22%; in assay [2] it was -3.25%. Moreover, the viability increase in assay [3] is -0.53%. The values for the viability in assay [4] and in assay [5] were 99.8% and 89.9%, respectively. Also, the inhibition in assay [6] is 1.37%. Moreover, the RAM network inhibition in assay [7] was 2.3%.

Regarding `CN(C)CCNc1ncnc2c1cnn2-c1ccc(Cl)cc1`, the growth inhibition is -13.2% in assay [1] and -3.57% in assay [2]. Further, the viability increase in assay [3] was -7.01%. Also, the viability in assay [4] is 4.33% (active); in assay [5], 4.63% (active). The inhibition in assay [6] was 1.62%. For the same molecule, the RAM network inhibition in assay [7] was 3.07%.

On to `CC1CN(Cc2nc3c(c(=O)n(C)c(=O)n3C)n2Cc2ccccc2)CC(C)O1` (centres undefined), for which the growth inhibition in assay [1] is -2.62%; in assay [2], 3.58%. Moreover, in assay [3], the viability increase was -0.81%. Further, the viability in assay [4] was 106%; in assay [5], 100%. Besides, the inhibition in assay [6] was 0.15%. In addition, in assay [7], the RAM network inhibition was 2.1%.
